High-throughput results as filed in PubChem BioAssay.
The list is not random: actives were taken first. Their share in the collection is about 6.8%.
HCV core dimer: HCV core protein dimerization inhibition. inhibition, % at 5 µM. TR-FRET GST/Flag-core106 dimerization, 1536-well. AID 1899. 0.33% of 300,000 active;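 active = inhibition above the mean of all tested compounds plus 3 SD, set per screening campaign, cut at about 45% in these data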
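Assay system: tagged HCV core106 pair (GST and Flag); medium: KF-containing HEPES buffer, pH 7.45, DTT, CHAPS, BSA; also added: Eu donor and XL665 acceptor anti-tag antibodies; dosing: 5 µM single dose; timing: compound-protein-antibody incubation 4 h at 22.5 °C; signal: TR-FRET 671 and 617 nm emission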
AI-2 QS mod: modulates the Vibrio harveyi AI-2 quorum sensing system; 0.4% of 300,000 active; activity change, % at 7.5 µM; Vibrio harveyi JMH597 AI-2 luminescence/OD600 ratio, 9 h; active compounds read low; strain lacks LuxN and CqsS sensors; 0 = neutral-control median; AID 2094; in the data active = activity change below about -75%, passing the limit was not always enough; inconclusive = no clear call, values can overlap the other calls;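 also: luminescence divided by OD600 gain over 9 h not by final OD600 alone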
PHOSPHO1 inh: blocks human PHOSPHO1 phosphatase activity. inhibition, % at 13.3 µM. AID 1565. recombinant PHOSPHO1, absorbance phosphatase assay. 1.1% of 290,000 active. Q8TCT1; in the data active = inhibition above about 60%
Target sequence (Q8TCT1 whole entry, looked up): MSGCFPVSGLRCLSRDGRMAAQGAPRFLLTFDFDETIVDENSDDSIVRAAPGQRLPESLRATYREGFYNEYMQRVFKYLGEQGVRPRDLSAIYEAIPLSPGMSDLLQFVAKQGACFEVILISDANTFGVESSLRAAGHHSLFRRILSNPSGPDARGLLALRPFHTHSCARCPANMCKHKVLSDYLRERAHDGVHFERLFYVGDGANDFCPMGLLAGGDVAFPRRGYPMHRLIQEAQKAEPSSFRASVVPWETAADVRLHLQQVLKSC
ALR inh: inhibitors of human sulfhydryl oxidase ALR | AID 485317 | inhibition, % (no concentration beside the values) | purified ALR, DTT oxidation, H2O2 HRP-luminol luminescence | 3.8% of 290,000 active;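 active = mean replicate inhibition above about 79%, with every replicate also reaching it, limit read from the data; inconclusive = only one of the two criteria met; inactive = mean below limit and not every replicate reaching it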
Target sequence (P55789 whole entry, looked up): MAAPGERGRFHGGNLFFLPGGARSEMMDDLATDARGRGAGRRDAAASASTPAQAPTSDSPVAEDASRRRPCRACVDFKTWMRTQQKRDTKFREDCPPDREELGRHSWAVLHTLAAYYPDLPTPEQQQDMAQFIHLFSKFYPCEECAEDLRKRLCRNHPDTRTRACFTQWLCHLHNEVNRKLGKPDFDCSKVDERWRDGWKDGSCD
HSF1 inh: HSF1 inhibition | NIH3T3-HGL HSE-luciferase, MG132-induced, luminescence 8 h; active compounds read low | activity change, negative = inhibition, % at 7.5 µM (by protocol) | 0.77% of 300,000 active | AID 2098;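 active = more than half of replicate wells show activity change below -50%, luminescence cut by over half; inconclusive = some wells, but at most half, below -50%; inactive = no replicate well below -50%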;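 also: luciferase reports HSF-1 transcriptional activity via heat shock element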
HSF1 activator: increases HSF-1 driven luciferase reporter signal; NIH3T3-HGL HSF-1 luciferase reporter, MG132, 8 h; 100% = twice DMSO control signal; activation, % at 9 µM; 1.7% of 300,000 active; AID 504408;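 active = mean replicate activation of at least 50% with a set share of replicates each reaching 50%; inconclusive = only one of those two conditions met; inactive = mean below 50% and too few replicates reaching it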
Numbers stand for hits; i = inactive; ? = inconclusive; nt = no result given.

SMILES	HCV core dimer	AI-2 QS mod	PHOSPHO1 inh	ALR inh	HSF1 inh	HSF1 activator
CN(CCNC(=O)c1ccc(CS(=O)(=O)c2c(Cl)cccc2Cl)o1)CCc1ccccc1	i	i	65	i	i	i
CN1CCN(c2ccc(NC(=O)c3ccc([N+](=O)[O-])o3)cc2Cl)CC1	i	i	i	i	-78	i
COc1ccc(OCCN(C)Cc2c(O)ccc3ccccc23)cc1	i	i	i	i	i	130
COc1cccc(CN2CCC(n3nccc3NC(=O)CCCc3ccccc3)CC2)c1	i	-81	i	i	i	i
CCN(C(=O)CN1C(=O)NC(c2ccccc2)(c2ccc(C)c(C)c2)C1=O)C1CCCCC1 (configuration not stated)	nt	nt	nt	i	nt	nt
COc1ccc(N2CCN(c3ccc(S(=O)(=O)N(C(C)C)C(C)C)cn3)CC2)cc1	i	i	i	i	i	i
COCCn1c(=O)[nH]c(=O)c2c1nc(-c1ccc(-c3ccc(Cl)cc3[N+](=O)[O-])o1)n2Cc1ccccc1	55	i	i	nt	i	i
CCOC(=O)C1CCN(S(=O)(=O)c2cccc(-c3cn4ccccc4n3)c2)CC1	i	i	84.1	98.8	i	i
CC(C)NC(=O)Nc1ccc2c(c1)C(=O)N([C@H](C)CO)C[C@H](C)[C@@H](CN(C)S(=O)(=O)c1cn(C)cn1)O2	nt	nt	nt	i	nt	nt
COc1ccc(OC)c(S(=O)(=O)CC(=O)c2cc3ccc(OC)cc3oc2=O)c1	62	i	i	i	i	i
COc1ccc(CN2CCn3nc(C(=O)NC4CC4)cc3C2=O)cc1	i	i	i	i	i	i
O=C(O)c1cc(Cl)c(Cl)cc1C(=O)N(Cc1ccccc1)Cc1ccccc1	i	i	i	i	i	i
Cc1ccc(SCC(=O)Nc2ccc(N3CCOCC3)cc2)cc1C	nt	nt	nt	i	nt	nt
Cc1cc(C)c2nc(C)cc(N/N=C/c3ccc(O)cc3)c2c1	i	i	nt	99	i	i
Cc1cccc(C(=O)NC(=S)NNC(=O)c2ccc(Cl)cc2)c1	i	i	i	96.1	i	i
CCSc1nnc(NC(=O)C2Cc3ccccc3CN2C(=O)c2ccco2)s1 (configuration not stated)	85	i	61	i	i	i
O=C1c2cccc(OCC(=O)N3CCCc4ccccc43)c2CCN1Cc1ccc(Br)cc1	i	i	i	i	i	i
Cc1ccc(N2C(=O)C(CC(=O)Nc3cccc(F)c3)N(C3CC3)C2=O)cc1 (configuration not stated)	i	i	i	79	i	i
Cc1cc(C)c2oc(C(=O)NC3CCS(=O)(=O)C3)cc(=O)c2c1 (configuration not stated)	i	i	i	i	i	i
c1ccc(-c2ccc(C(c3ccccc3)n3ccnc3)cc2)cc1 (configuration not stated)	i	i	i	i	i	i
O=c1oc2c3c4c(cc2s1)CCCN4CCC3	i	i	i	99	i	i
CC(C)c1nc2ccc(Br)cn2c1NC1CCCC1	i	i	i	99	i	i
O=C1NN(c2ccc(F)c(Cl)c2)C(=O)/C1=C\c1cccc(OC(=O)c2cccs2)c1	i	i	i	i	i	i
Cc1oc(-c2ccc(Cl)cc2)nc1CS(=O)CC(=O)NCc1cccs1 (configuration not stated)	i	i	i	99	i	i
CC(NC(=O)c1ccc(C(F)(F)F)cc1)C(c1ccccc1)N1CCOCC1 (configuration not stated)	i	i	62.9	i	i	i
SMILES	HCV core dimer	AI-2 QS mod	PHOSPHO1 inh	ALR inh	HSF1 inh	HSF1 activator
CCCn1c(NC(=O)c2cccc(S(=O)(=O)N3CCCC3)c2)nc2ccccc21	i	i	i	i	-54	i
CCOC(=O)C1=C(Cc2ccc(C)cc2)C(=O)c2ccccc2C1=O	i	i	i	i	i	i
O=C(N/N=C/c1ccccc1)c1sccc1OCc1ccc(F)cc1	i	i	i	i	i	i
CC(CCc1ccccc1)NCC#N (configuration not stated)	i	i	i	i	i	i
OC(CNCc1ccccc1)c1ccccc1 (configuration not stated)	i	i	i	i	i	i
COc1ccc(C2Nc3ccccc3C(=O)N2c2ccccc2)cc1Cn1cc([N+](=O)[O-])cn1 (configuration not stated)	i	i	i	i	i	i
COc1cccc(OCc2cc(C(=O)N(C)CCOc3ccc(C)cc3)no2)c1	i	i	i	i	i	57
C=C(C)Cn1cnc2c(oc3nc4c(cc32)CCCC4)c1=O	i	i	i	i	i	i
CS(=O)(=O)c1ccc(C(=O)OC2CCOC2=O)cc1[N+](=O)[O-] (configuration not stated)	i	i	i	94	i	i
N/C(=N\OC(=O)COc1ccc(Cl)cc1Br)c1cccnc1	i	i	i	i	i	i
COc1cc(-c2csc(C)n2)ccc1O	i	i	i	96.1	i	i
CCOC(=O)c1ccc(NC(=O)C(C)N2C(=O)c3ccccc3C2=O)cc1 (configuration not stated)	i	i	i	i	i	i
N#Cc1ccc(C2=NC(C(F)(F)F)(C(F)(F)F)c3c(n(Cc4ccco4)c(=O)[nH]c3=O)N2)cc1	i	i	i	96	i	i
CN(C)C(=S)c1ccccc1	i	i	i	i	i	i
Cc1cccc(C)c1NC(=O)C1c2cccc[n+]2CC(=O)N1Cc1ccc2c(c1)OCO2 (configuration not stated)	i	i	i	i	i	i
N#C/C(=C/Nc1ccccc1)c1ccsc1	i	i	i	89	i	i
Cc1[nH]c2ccc(F)cc2c1CCN(Cc1cccnc1)C(=S)Nc1cccc(F)c1	i	i	i	i	i	i
CCn1cnc2sc(C(=O)Nc3ccc4c(c3)OCO4)c(C)c2c1=O	i	i	i	i	i	67
Cn1cnnc1SCC(=O)Nc1ccccc1	i	i	i	i	i	i
Cc1ccc(-c2csc3nnc(SCC(=O)Nc4nsc(-c5ccccc5)n4)n23)cc1	i	i	i	i	i	i
Cc1ccc(-c2csc3n[nH]c(=S)n23)cc1	i	i	94.9	97.8	i	i
O=C(CSCc1ccc(Cl)cc1)Nc1ccc(-c2nnc(-c3ccccc3)o2)cc1	i	i	i	i	i	i
Cc1nn(C(C)(C)C)c(C)c1/C=N/OC(=O)Nc1ccc(Cl)cc1	i	i	i	i	-92	i
O=C(CCS(=O)(=O)c1ccccc1)N(CCCN1CCOCC1)c1nc2c(F)cccc2s1	i	i	nt	nt	i	161.4
Cc1cccc(CSc2nc3c(c(=O)[nH]2)CCCC3)c1	i	i	i	nt	i	i
SMILES	HCV core dimer	AI-2 QS mod	PHOSPHO1 inh	ALR inh	HSF1 inh	HSF1 activator
COc1ccc(CCC(=O)N(C)CC(=O)Nc2ccc(N3CCOCC3)cc2)cc1	i	nt	i	94	i	i
CCOC(=O)c1ccc(NC(=O)COc2ccc(-n3cnnn3)cc2)cc1	58	i	i	i	i	i
Fc1cccc(Nc2c3c(nc4ccccc24)CCC3)c1	i	i	i	i	i	i
Cn1cc(C(=O)NS(=O)(=O)Nc2ccc(Br)cn2)c2ccccc21	i	i	i	i	i	i
CC(=O)C1=C(O)C(=O)N(c2ccc(Br)cn2)C1c1ccc(Br)cc1 (configuration not stated)	i	i	i	97	i	i
CCCC(=O)Nc1ccc(C(=O)NNC(=S)NC(=O)c2cccs2)cc1	i	i	i	i	i	i
